Activity calls are given as the source filed them.
Legend:
Mus musculus [1] = test: Neurotoxicity in albino mouse assessed as minimal motor impairment at 300 mg/kg, ip after 4 hrs by rotorod test; assay type: toxicity, organism-based; parameters: dose 300 mg/kg, route intraperitoneal; settings: in vivo
Summary of the method: (§1)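 Male albino mice (Carworth Farms No. 1) were dosed ip with suspensions in 0.5% methylcellulose and put on a 1 in. knurled rod rotating at 6 rpm at set times after dosing. Neurotoxicity meant failure to stay on the rod for at least 1 min in each of three trials. Scored as impaired/tested.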

Mus musculus [2] = test: Anticonvulsant activity in albino mouse assessed as protection against subcutaneous pentetrazole-induced seizures at 300 mg/kg, ip after 4 hrs; assay type: functional, organism-based; parameters: dose 300 mg/kg
Summary of the method: (§2)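 Male albino mice (Carworth Farms No. 1) received compound ip in 0.5% methylcellulose, then pentetrazole 85 mg/kg sc in 0.9% NaCl at 0.5 or 4 h. Mice were watched for at least 30 min. Protection meant no threshold seizure, defined as a single clonic spasm lasting at least 5 s. Scored as protected/tested.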

Rattus norvegicus [3] = test: Neurotoxicity in Sprague-Dawley rat assessed as minimal motor impairment at 30 mg/kg, po after 0.25 hrs by rotorod test; settings: in vivo
Mus musculus [4] = test: Anticonvulsant activity in albino mouse assessed as protection against maximal electroshock-induced seizures at 100 mg/kg, ip after 0.5 hrs; assay type: functional, organism-based; parameters: dose 100 mg/kg
Summary of the method: (§3)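 Male albino mice (Carworth Farms No. 1) were given the compound ip as a suspension in 0.5% methylcellulose at 3–300 mg/kg. MES testing was at 0.5 and 4 h, sometimes also at 0.25 and 1 h. Current was 60 Hz, 50 mA, 0.2 s via corneal electrodes, with saline eye drops. Protection meant no hindlimb tonic extension, scored as protected/tested.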

Mus musculus [5] = test: Anticonvulsant activity in albino mouse assessed as protection against subcutaneous pentetrazole-induced seizures at 100 mg/kg, ip after 4 hrs; assay type: functional, organism-based; parameters: dose 100 mg/kg; summary of the method: as §2
Mus musculus [6] = test: Anticonvulsant activity in albino mouse assessed as protection against maximal electroshock-induced seizures at 30 mg/kg, ip after 4 hrs; assay type: functional, organism-based; parameters: dose 30 mg/kg; summary of the method: as §3
Rattus norvegicus [7] = test: Neurotoxicity in Sprague-Dawley rat assessed as minimal motor impairment at 30 mg/kg, po after 2 hrs by rotorod test; settings: in vivo
[8] = Neurotoxicity in ip dosed albino mouse assessed as minimal motor impairment after 0.25 hrs by rotorod test; assay type: toxicity, organism-based; settings: in vivo
Summary of the method: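 TD50, with 95% confidence intervals, was the ip dose causing neurotoxicity in 50% of male albino mice. Deficit was judged on the rotorod: a 1 in. knurled rod at 6 rpm, where failure to hold on for 1 min in each of three trials counted as deficit. Read at the stated time after dosing.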

Rattus norvegicus [9] = test: Neurotoxicity in Sprague-Dawley rat assessed as minimal motor impairment at 30 mg/kg, po after 0.5 hrs by rotorod test; settings: in vivo
Rattus norvegicus [10] = test: Neurotoxicity in Sprague-Dawley rat assessed as minimal motor impairment at 30 mg/kg, po after 4 hrs by rotorod test; settings: in vivo
Mus musculus [11] = species: Mus musculus; test: Protective index, ratio TD50 for albino mouse to ED50 for albino mouse by maximal electroshock-induced seizure test after 1 hr; assay type: functional
Summary of the method: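 Protective index was calculated as mouse ip TD50 (rotorod) divided by mouse ip MES ED50, both obtained by quantitative dose-response testing at the stated post-dose time.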

Mus musculus [12] = test: Anticonvulsant activity in albino mouse assessed as protection against maximal electroshock-induced seizures at 30 mg/kg, ip after 0.5 hrs; assay type: functional, organism-based; parameters: dose 30 mg/kg; summary of the method: as §3
Mus musculus [13] = test: Anticonvulsant activity in albino mouse assessed as protection against subcutaneous pentetrazole-induced seizures at 300 mg/kg, ip after 0.5 hrs; assay type: functional, organism-based; parameters: dose 300 mg/kg; summary of the method: as §2
Mus musculus [14] = test: Anticonvulsant activity in albino mouse assessed as protection against subcutaneous pentetrazole-induced seizures at 30 mg/kg, ip after 0.5 hrs; assay type: functional, organism-based; parameters: dose 30 mg/kg; summary of the method: as §2
Mus musculus [15] = test: Anticonvulsant activity in albino mouse assessed as protection against subcutaneous pentetrazole-induced seizures at 100 mg/kg, ip after 0.5 hrs; assay type: functional, organism-based; parameters: dose 100 mg/kg; summary of the method: as §2
Mus musculus [16] = test: Neurotoxicity in albino mouse assessed as minimal motor impairment at 10 mg/kg, ip after 0.5 hrs by rotorod test; assay type: toxicity, organism-based; parameters: dose 10 mg/kg, route intraperitoneal; settings: in vivo; summary of the method: as §1
Mus musculus [17] = test: Anticonvulsant activity in ip dosed albino mouse assessed as protection against maximal electroshock-induced seizures after 1 hr; assay type: functional
Summary of the method: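 ED50, with 95% confidence intervals, was the ip dose protecting 50% of mice in the MES test. It was measured at the stated post-dose time in male albino mice given suspensions in 0.5% methylcellulose. MES used 60 Hz, 50 mA, 0.2 s corneal stimulation, and the endpoint was abolition of hindlimb tonic extension.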

Mus musculus [18] = test: Anticonvulsant activity in albino mouse assessed as protection against maximal electroshock-induced seizures at 300 mg/kg, ip after 4 hrs; assay type: functional, organism-based; parameters: dose 300 mg/kg; summary of the method: as §3
Mus musculus [19] = test: Anticonvulsant activity in albino mouse assessed as protection against maximal electroshock-induced seizures at 3 mg/kg, ip after 0.5 hrs; assay type: functional, organism-based; parameters: dose 3 mg/kg; summary of the method: as §3
Mus musculus [20] = test: Neurotoxicity in albino mouse assessed as minimal motor impairment at 100 mg/kg, ip after 4 hrs by rotorod test; assay type: toxicity, organism-based; parameters: dose 100 mg/kg, route intraperitoneal; settings: in vivo; summary of the method: as §1
Mus musculus [21] = test: Neurotoxicity in albino mouse assessed as minimal motor impairment at 30 mg/kg, ip after 0.5 hrs by rotorod test; assay type: toxicity, organism-based; parameters: dose 30 mg/kg, route intraperitoneal; settings: in vivo; summary of the method: as §1
Mus musculus [22] = test: Anticonvulsant activity in albino mouse assessed as protection against subcutaneous pentetrazole-induced seizures at 30 mg/kg, ip after 4 hrs; assay type: functional, organism-based; parameters: dose 30 mg/kg; summary of the method: as §2
Mus musculus [23] = test: Anticonvulsant activity in albino mouse assessed as protection against maximal electroshock-induced seizures at 300 mg/kg, ip after 0.5 hrs; assay type: functional, organism-based; parameters: dose 300 mg/kg; summary of the method: as §3
Mus musculus [24] = test: Anticonvulsant activity in albino mouse assessed as protection against maximal electroshock-induced seizures at 100 mg/kg, ip after 4 hrs; assay type: functional, organism-based; parameters: dose 100 mg/kg; summary of the method: as §3
Mus musculus [25] = test: Anticonvulsant activity in ip dosed albino mouse assessed as protection against subcutaneous pentetrazole-induced seizures after 1 hr; assay type: functional
Mus musculus [26] = test: Neurotoxicity in albino mouse assessed as minimal motor impairment at 30 mg/kg, ip after 4 hrs by rotorod test; assay type: toxicity, organism-based; parameters: dose 30 mg/kg, route intraperitoneal; settings: in vivo; summary of the method: as §1
Mus musculus [27] = test: Neurotoxicity in albino mouse assessed as minimal motor impairment at 3 mg/kg, ip after 0.5 hrs by rotorod test; assay type: toxicity, organism-based; parameters: dose 3 mg/kg, route intraperitoneal; settings: in vivo; summary of the method: as §1
Rattus norvegicus [28] = test: Neurotoxicity in Sprague-Dawley rat assessed as minimal motor impairment at 30 mg/kg, po after 1 hr by rotorod test; settings: in vivo
Mus musculus [29] = test: Neurotoxicity in albino mouse assessed as minimal motor impairment at 100 mg/kg, ip after 0.25 hrs by rotorod test; assay type: toxicity, organism-based; parameters: dose 100 mg/kg, route intraperitoneal; settings: in vivo; summary of the method: as §1
Mus musculus [30] = test: Anticonvulsant activity in albino mouse assessed as protection against maximal electroshock-induced seizures at 100 mg/kg, ip after 0.25 hrs; assay type: functional, organism-based; parameters: dose 100 mg/kg; summary of the method: as §3
Mus musculus [31] = test: Anticonvulsant activity in albino mouse assessed as protection against maximal electroshock-induced seizures at 100 mg/kg, ip after 1 hr; assay type: functional, organism-based; parameters: dose 100 mg/kg; summary of the method: as §3
Mus musculus [32] = test: Neurotoxicity in albino mouse assessed as minimal motor impairment at 100 mg/kg, ip after 1 hr by rotorod test; assay type: toxicity, organism-based; parameters: dose 100 mg/kg, route intraperitoneal; settings: in vivo; summary of the method: as §1

Row | Compound | Activity (Mus musculus [1]) | Activity (Mus musculus [4]) | Activity (Mus musculus [5]) | Activity (Mus musculus [6]) | Activity (Mus musculus [12]) | Activity (Mus musculus [13]) | Activity (Mus musculus [14]) | Activity (Mus musculus [15]) | Activity (Mus musculus [18]) | Activity (Mus musculus [20]) | Activity (Mus musculus [23]) | Activity (Mus musculus [24]) | other results
1 | CC[C@@H](CO)NCc1ccc2oc3cc(OC)ccc3c(=O)c2c1 | Toxic | Active | inactive | inactive | Active | inactive | inactive | inactive | Active | Non-toxic | Active | Active | Activity (Mus musculus [2]): inactive; Activity (Rattus norvegicus [3]): Non-toxic; Activity (Rattus norvegicus [7]): Non-toxic; TD50 at 0.25 h [8]: > 400 mg/kg; Activity (Rattus norvegicus [9]): Non-toxic; Activity (Rattus norvegicus [10]): Non-toxic; Ratio TD50/ED50 (Mus musculus [11]): >8.41; Activity (Mus musculus [16]): Non-toxic; ED50 (Mus musculus [17]): 47.6 mg/kg; Activity (Mus musculus [19]): inactive; Activity (Mus musculus [21]): Non-toxic; Activity (Mus musculus [22]): inactive; ED50 (Mus musculus [25]): > 200 mg/kg; Activity (Mus musculus [26]): Non-toxic; Activity (Mus musculus [27]): Non-toxic; Activity (Rattus norvegicus [28]): Non-toxic
2 | COc1ccc2c(=O)c3cccc(CN(C)C(C)CO)c3oc2c1 (racemic) | Non-toxic | inactive | inactive | inactive | inactive | inactive | inactive | inactive | Active | Non-toxic | Active | inactive | Activity (Mus musculus [29]): Non-toxic; Activity (Mus musculus [30]): inactive; Activity (Mus musculus [31]): inactive; Activity (Mus musculus [32]): Non-toxic
